# The source made the active and inactive calls. The rule behind the calls is not given here.
# Tests used:
# J-Lat A1 [1] = assay: Anti retroviral activity against human J-Lat A1 cells harboring a single copy of latent HIV LTR assessed as HIV reactivation at 2 uM incubated for 24 hrs by flow cytometry analysis; format: functional, cell-based
# How it was run: (§1)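 J-Lat A1 cells (single latent LTR-GFP copy) treated 24 h at fixed levels (10 nM PEP005, 500 nM SAHA, 2 μM JQ1/GSK343/Prostratin, 10 ng/ml TNF, 5 ng/ml PMA); percentage GFP-positive cells by flow cytometry.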
# J-Lat A1 [2] = assay: Anti retroviral activity against PEP005 treated human J-Lat A1 cells harboring a single copy of latent HIV LTR assessed as HIV reactivation at 2 uM followed by 6 nM of PEP005 incubated for 24 hrs by flow cytometry analysis; format: functional, cell-based
# How it was run: (§2)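 J-Lat A1 cells (RPMI1640, 10% FBS, 37°C, 5% CO2) exposed to 2 μM agent alone or combined with 6 nM PEP005 for 24 h; percentage of GFP-expressing cells by flow cytometry; Bliss independence model for synergy; ≥3 independent experiments in triplicate.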
# [3] = Inhibition of PKCtheta/PKCdelta in HIV infected human J-Lat A cells assessed as reduction of PEP005 induced disruption of HIV latency treated at 2.5 nM relative to control; set-up: species or system J-Lat A1; scale not given: the % may be the effect or the level left; settings: condition hiv infection
# J-Lat A1 [4] = assay: Cytotoxicity against human J-Lat A1 cells harboring a single copy of latent HIV LTR assessed as cell viability at 2 to 40 nM by Live/Dead dye staining assay; format: functional, cell-based; settings: dose 2-40 nM
# How it was run: (§3)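 J-Lat A1 cells exposed to PEP005 over 2–40 nM for 24 h; HIV reactivation as GFP expression by flow cytometry, fold versus untreated; viability by Live/Dead dye staining, flow cytometry.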
# [5] = Anti retroviral activity against human J-Lat A1 cells harboring a single copy of latent HIV LTR assessed as fold increase in HIV reactivation at 20 nM by flow cytometry analysis; format: functional; how it was run: as §3
# J-Lat A1 [6] = assay: Anti retroviral activity against human J-Lat A1 cells harboring a single copy of latent HIV LTR assessed as HIV reactivation by flow cytometry analysis; format: functional, cell-based; settings: dose 2-40 nM; how it was run: as §3
# J-Lat A1 [7] = assay: Anti retroviral activity against human J-Lat A1 cells harboring a single copy of latent HIV LTR assessed as HIV reactivation at 10 nM incubated for 24 hrs by flow cytometry analysis; format: functional, cell-based; how it was run: as §1
# U1 [8] = assay: Anti retroviral activity against human U1 cells harbouring HIV genomes with Tat gene mutation assessed as fold increase in HIV reactivation at 6 nM by flow cytometry analysis; format: functional
# J-Lat A1 [9] = assay: Induction of PKC/NF-Kappa B pathway in human J-Lat A1 cells assessed as upregulation of PKC mu/D at 12 nM upto 6 hrs by Western blotting analysis; format: cell-based
# How it was run: (§4)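 One million J-Lat A1 cells incubated with 12 nM PEP005 up to 6 h; RIPA extracts with protease/phosphatase inhibitors; immunoblots for PKC isoforms, phospho-PKCδ/θ, NF-κB/p65 and phospho-IκBα (Ser32), β (Thr19/Ser23), ε (Ser18/22); band intensities by densitometry, three independent experiments.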
# J-Lat A1 [10] = assay: Induction of PKC/NF-Kappa B pathway in human J-Lat A1 cells assessed as upregulation of PKC alpha at 12 nM upto 6 hrs by Western blotting analysis; format: cell-based; how it was run: as §4
# J-Lat A1 [11] = assay: Induction of PKC/NF-Kappa B pathway in human J-Lat A1 cells assessed as upregulation of PKC theta at 12 nM upto 6 hrs by Western blotting analysis; format: cell-based; how it was run: as §4
# J-Lat A1 [12] = assay: Induction of PKC/NF-Kappa B pathway in human J-Lat A1 cells assessed as upregulation of PKC delta at 12 nM at 1 hr by Western blotting analysis; format: cell-based; how it was run: as §4
# [13] = Induction of PKCtheta/PKCdelta phosphorylation at Ser676/Ser643 in human J-Lat A1 cells assessed as fold change measured after 30 mins; settings: condition hiv infection, 0.5 h
# [14] = target: T1, Inhibitor of nuclear factor kappa-B kinase subunit beta (Homo sapiens) (UniProt O14920); assay: Induction of IkappaB beta phosphorylation in human […] at 12 nM upto 6 hrs by Western blotting analysis; format: cell-based; settings: J-Lat A1; how it was run: as §4
# T1 sequence (whole entry): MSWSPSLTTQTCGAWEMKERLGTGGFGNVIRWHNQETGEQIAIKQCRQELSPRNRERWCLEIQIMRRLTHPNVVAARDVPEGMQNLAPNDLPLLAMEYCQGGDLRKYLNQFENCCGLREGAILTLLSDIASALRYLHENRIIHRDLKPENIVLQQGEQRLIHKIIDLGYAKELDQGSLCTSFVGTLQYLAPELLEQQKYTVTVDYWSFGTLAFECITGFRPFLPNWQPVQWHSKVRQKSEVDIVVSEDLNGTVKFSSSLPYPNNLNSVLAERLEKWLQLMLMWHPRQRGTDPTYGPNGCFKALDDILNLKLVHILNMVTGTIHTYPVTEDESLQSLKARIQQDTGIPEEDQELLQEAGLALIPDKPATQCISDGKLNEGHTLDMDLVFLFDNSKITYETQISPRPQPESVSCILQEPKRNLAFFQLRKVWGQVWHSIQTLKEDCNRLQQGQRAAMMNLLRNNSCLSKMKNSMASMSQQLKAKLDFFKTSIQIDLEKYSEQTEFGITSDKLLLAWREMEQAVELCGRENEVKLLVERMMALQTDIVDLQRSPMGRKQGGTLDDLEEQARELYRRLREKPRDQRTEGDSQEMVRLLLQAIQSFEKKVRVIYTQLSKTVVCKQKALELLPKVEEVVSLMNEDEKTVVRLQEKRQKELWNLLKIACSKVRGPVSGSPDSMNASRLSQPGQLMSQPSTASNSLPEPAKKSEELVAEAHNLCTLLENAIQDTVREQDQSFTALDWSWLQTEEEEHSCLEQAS
# J-Lat A1 [15] = assay: Effect on NF kappaB/p65 expression in human […] at 12 nM upto 6 hrs by Western blotting analysis; format: functional, cell-based; how it was run: as §4
# [16] = Inhibition of PKCtheta/PKCdelta in HIV infected human J-Lat A cells assessed as reduction of HIV latent reactivation treated at 6 nM in presence of PKC inhibitor relative to control; set-up: species or system J-Lat A1; scale not given: the % may be the effect or the level left; settings: condition hiv infection
# How it was run: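 J-Lat A1 cells got 6 nM PEP005 together with 1, 2 or 5 μM PKCθ/δ inhibitor. HIV reactivation was read as GFP expression by RT-qPCR against PEP005-only cells. Data from at least 3 independent experiments in triplicate.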
# [17] = Binding affinity of NFkappa B to HIV LTR in human J-Lat A1 cells assessed as fold increase at 12 nM by ChIP-qPCR analysis; settings: condition hiv infection
# How it was run: (§5)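 ChIP-qPCR on J-Lat A1 cells, 1x10^6 per sample, given 12 nM PEP005 with or without a PKCδ/θ inhibitor. Cells fixed in 1% formaldehyde and lysed in SDS/EDTA/Tris pH 8.1 buffer with protease inhibitors. Chromatin sonicated to 200–1500 bp. Immune complexes taken on protein A/G-agarose for 45 min, then reverse cross-linked overnight. NF-κB/p65 binding at HIV LTR read by SYBR qPCR. Data from at least 3 independent experiments in triplicate.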
# [18] = Binding affinity of NFkappa B to HIV LTR in human J-Lat A1 cells assessed as reduction in compound induced fold increase at 12 nM in presence of PKC inhibitor by ChIP-qPCR analysis relative to control; set-up: scale not given: the % may be the effect or the level left; settings: condition hiv infection; how it was run: as §5
# [19] = Cytotoxicity against human CD4+ T cells assessed as change in CD38 expression at 12 nM for 24 hrs by RT-qPCR analysis; format: toxicity, cell-based; settings: cd4+ t cell, 0.012 µM
# How it was run: (§6)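 CD4+ T cells purified from uninfected donors, treated 24 h with 12 nM; total RNA extracted and CD38, CD69, CD25 and HLA-DR transcripts measured by RT-qPCR.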
# [20] = Cytotoxicity against human CD4+ T cells assessed as change in CD25 expression at 12 nM for 24 hrs by RT-qPCR analysis; format: toxicity, cell-based; settings: cd4+ t cell, 0.012 µM; how it was run: as §6
# [21] = Cytotoxicity against human CD4+ T cells assessed as change in CD69 expression at 12 nM for 24 hrs by RT-qPCR analysis; format: toxicity, cell-based; settings: cd4+ t cell, 0.012 µM; how it was run: as §6
# CD4+ T cell [22] = assay: Induction of pro-inflammatory cytokine TNF-alpha expression in human CD4+ T cells at 6 to 12 nM for 24 to 72 hrs by RT-qPCR analysis; format: functional, cell-based; settings: dose 6-12 nM, time 24-72 hrs
# How it was run: (§7)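 CD4+ T cells from healthy HIV-negative donors treated with 6 or 12 nM PEP005 for 24 or 72 h; TNF-α, IFN-γ, IL-2 and IL-6 mRNA quantified by RT-qPCR normalized to GAPDH.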
# CD4+ T cell [23] = assay: Induction of pro-inflammatory cytokine IFN-gamma expression in human CD4+ T cells at 6 to 12 nM for 24 to 72 hrs by RT-qPCR analysis; format: functional, cell-based; settings: dose 6-12 nM, time 24-72 hrs; how it was run: as §7
# CD4+ T cell [24] = assay: Induction of pro-inflammatory cytokine IL-2 expression in human CD4+ T cells at 6 to 12 nM for 24 to 72 hrs by RT-qPCR analysis; format: functional, cell-based; settings: dose 6-12 nM, time 24-72 hrs; how it was run: as §7
# CD4+ T cell [25] = assay: Induction of pro-inflammatory cytokine IL-6 expression in human CD4+ T cells at 6 to 12 nM for 24 to 72 hrs by RT-qPCR analysis; format: functional, cell-based; settings: dose 6-12 nM, time 24-72 hrs; how it was run: as §7
# J-Lat A1 [26] = assay: Induction of cell cycle arrest in human J-Lat A1 cells assessed as accumulation of cells at S phase at 12 nM for 24 hrs BrdU ELISA analysis; format: functional, cell-based
# How it was run: (§8)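 U1, J-Lat A1 or healthy-donor CD4+ T cells treated 24 h with 12 nM PEP005; S-phase progression by BrdU incorporation ELISA; doxorubicin […] positive control.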
# U1 [27] = assay: Induction of cell cycle arrest in human U1 cells assessed as accumulation of cells at S phase at 12 nM for 24 hrs BrdU ELISA analysis; format: functional, cell-based; how it was run: as §8
# CD4+ T cell [28] = assay: Induction of cell cycle arrest in human CD4+ T cells assessed as accumulation of cells at S phase at 12 nM for 24 hrs BrdU ELISA analysis; format: functional, cell-based; how it was run: as §8
# J-Lat A1 [29] = assay: Anti retroviral activity against PEP005 treated human J-Lat A1 cells harboring a single copy of latent HIV LTR assessed as HIV reactivation at 2 uM incubated for 24 hrs by flow cytometry analysis; format: functional, cell-based; how it was run: as §2
# U1 [30] = assay: Anti retroviral activity against PEP005 treated human U1 cells harbouring complete HIV genomes with Tat gene mutation assessed as fold increase in HIV reactivation at 2 uM followed by 6 nM of PEP005 incubated for 24 hrs by flow cytometry analysis; format: functional
# J-Lat A1 [31] = assay: Anti retroviral activity against human J-Lat A1 cells harboring a single copy of latent HIV LTR assessed as HIV reactivation at 500 nM incubated for 24 hrs by flow cytometry analysis; format: functional, cell-based; how it was run: as §1
# J-Lat A1 [32] = assay: Anti retroviral activity against human J-Lat A1 cells harboring a single copy of latent HIV LTR assessed as HIV reactivation at 5 ng/ml incubated for 24 hrs by flow cytometry analysis; format: functional, cell-based; how it was run: as §1
smiles,measurement,setting,value
CCCc1cc(C)[nH]c(=O)c1CNC(=O)c1cc(-c2ccnc(N3CCN(C)CC3)c2)cc2c1cnn2C(C)C,Activity,J-Lat A1 [1],inactive
same,Activity,J-Lat A1 [2],Active
Cc1ccc(S(=O)(=O)/C=C/C#N)cc1,Activity,[3],50%
CC(=O)O[C@@]12C[C@@H](C)[C@@]3(O)[C@@H](C=C(CO)C[C@]4(O)C(=O)C(C)=C[C@@H]34)[C@@H]1C2(C)C,Activity,J-Lat A1 [1],Active
C/C=C(/C)C(=O)O[C@H]1C(C)=C[C@]23C(=O)[C@@H](C=C(CO)[C@@H](O)[C@]12O)[C@H]1[C@@H](C[C@H]3C)C1(C)C [INGENOL MEBUTATE],Activity,J-Lat A1 [4],inactive
same,fold change (FC),[5],7
same,Activity,J-Lat A1 [6],Dose-Dependent Effect
same,Activity,J-Lat A1 [7],Active
same,fold change (FC),U1 [8],25
same,Activity,J-Lat A1 [9],inactive
same,Activity,J-Lat A1 [10],inactive
same,Activity,J-Lat A1 [11],inactive
same,Activity,J-Lat A1 [12],Active
same,fold change (FC),[13],2
same,Activity,[14],inactive
same,Activity,J-Lat A1 [15],inactive
same,Activity,[16],>65%
same,fold change (FC),[17],6
same,Activity,[18],>70%
same,Activity,[19],Non-Toxic
same,Activity,[20],Non-Toxic
same,Activity,[21],Non-Toxic
same,Activity,CD4+ T cell [22],inactive
same,Activity,CD4+ T cell [23],inactive
same,Activity,CD4+ T cell [24],inactive
same,Activity,CD4+ T cell [25],inactive
same,Activity,J-Lat A1 [26],inactive
same,Activity,U1 [27],inactive
same,Activity,CD4+ T cell [28],inactive
Cc1sc2c(c1C)C(c1ccc(Cl)cc1)=N[C@@H](CC(=O)OC(C)(C)C)c1nnc(C)n1-2,Activity,J-Lat A1 [1],Active
same,Activity,J-Lat A1 [29],Active
same,Activity,J-Lat A1 [2],Active
same,fold change (FC),U1 [30],250
O=C(CCCCCCC(=O)Nc1ccccc1)NO,Activity,J-Lat A1 [31],Active
CCCCCCCCCCCCCC(=O)O[C@@H]1[C@@H](C)[C@@]2(O)[C@@H](C=C(CO)C[C@]3(O)C(=O)C(C)=C[C@@H]23)[C@@H]2C(C)(C)[C@]12OC(C)=O,Activity,J-Lat A1 [32],Active

# Reference: ChEMBL document CHEMBL5715951, “Synergistic Reactivation of Latent HIV Expression by Ingenol-3-Angelate, PEP005, Targeted NF-kB Signaling in Combination with JQ1 Induced p-TEFb Activation” (PLoS Pathog, 2015)
